Experimental data reported in ChEMBL document CHEMBL1765020, “Synthesis and structure-affinity relationships of novel dibenzylideneacetone derivatives as probes for β-amyloid plaques” (J Med Chem, 2011).
Activity calls are given as the source filed them. No cut-off for these calls is given here.

Columns and labels:
[1] = Displacement of [125I]IMPY from amyloid beta (1 to 42) aggregate after 2 hrs by gamma counting
Procedure, shortened: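 Competition binding in 1 mL PBS (0.2 M, pH 7.4). Aggregated Aβ1-42 fibrils (60 nM final) with [125I]IMPY and inhibitor at 10^-5 to 10^-10 M, added in ethanol. Nonspecific binding was defined with 1 μM IMPY. Incubated 2 h at 37 °C with shaking, then vacuum-filtered through glass fibre filters and the bound fraction gamma-counted. IC50 was converted to Ki by Cheng-Prusoff; triplicate, mean ± SD.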

[2] = organism: Mus musculus; experiment: Binding affinity to amyloid beta (1 to 42) aggregate in APP/PS1 transgenic C57BL/6 mouse brain after 1 hr by autoradiography; assay type: tissue-based; conditions: C57BL6, tested as the 18F-labelled form
Procedure, shortened: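 Paraffin brain sections from 12-month-old male C57BL6-APP/PS1 mice, with wild-type male C57BL6 controls, were deparaffinized through xylene and graded ethanol, then held 30 min in PBS (0.2 M, pH 7.4). Sections were incubated 1 h at room temperature with radiotracer (5 μCi/100 μL), washed 3 min in 40% ethanol, rinsed in water, dried and exposed to an imaging plate overnight.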

[3] = organism: Mus musculus; experiment: Binding affinity to amyloid beta (1 to 42) aggregate in APP/PS1 transgenic C57BL/6 mouse brain by Thioflavin S fluorescent staining assay; assay type: tissue-based; conditions: C57BL6, tested as the 18F-labelled form
Procedure, shortened: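 The same Tg mouse sections used for autoradiography were stained with thioflavin S to locate plaques. Fluorescence was viewed by microscope: excitation 400–440 nm, dichroic 455 nm, long-pass 470 nm.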

[4] = biological target: Amyloid-beta precursor protein (Homo sapiens) (UniProt P05067); experiment: Binding affinity to amyloid beta (1 to 42) aggregate in Alzheimer disease patient brain by immunohistochemical staining using amyloid beta antibody; conditions: tested as the 18F-labelled form
Sequence of Amyloid-beta precursor protein (Homo sapiens) (P05067 whole entry): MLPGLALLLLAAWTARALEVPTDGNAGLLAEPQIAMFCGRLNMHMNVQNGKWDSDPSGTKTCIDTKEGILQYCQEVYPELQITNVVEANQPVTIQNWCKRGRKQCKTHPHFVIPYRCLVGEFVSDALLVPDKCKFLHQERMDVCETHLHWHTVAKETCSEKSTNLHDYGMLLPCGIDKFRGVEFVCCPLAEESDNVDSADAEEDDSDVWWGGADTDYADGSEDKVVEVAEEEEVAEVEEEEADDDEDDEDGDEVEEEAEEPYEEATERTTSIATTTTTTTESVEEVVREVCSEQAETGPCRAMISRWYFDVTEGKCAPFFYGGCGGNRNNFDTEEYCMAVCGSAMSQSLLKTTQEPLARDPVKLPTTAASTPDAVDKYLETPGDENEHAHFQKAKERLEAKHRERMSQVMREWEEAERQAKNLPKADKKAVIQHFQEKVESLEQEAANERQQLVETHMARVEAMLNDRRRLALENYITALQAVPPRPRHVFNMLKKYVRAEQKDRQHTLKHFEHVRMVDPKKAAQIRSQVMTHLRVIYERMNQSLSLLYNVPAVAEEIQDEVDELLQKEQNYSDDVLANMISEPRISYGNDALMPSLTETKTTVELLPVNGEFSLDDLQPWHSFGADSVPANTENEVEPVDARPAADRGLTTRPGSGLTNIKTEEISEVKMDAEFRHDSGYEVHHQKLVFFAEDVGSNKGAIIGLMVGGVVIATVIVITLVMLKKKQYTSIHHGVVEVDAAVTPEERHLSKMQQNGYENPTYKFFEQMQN
Procedure, shortened: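 Plaque presence and location in the AD patient temporal-lobe sections were confirmed by immunohistochemistry with monoclonal anti-Aβ1-42 antibody BC05.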

[5] = test system: Spleen; experiment: Biodistribution in ddY mouse spleen at 10 uCi/100 uL, iv after 2 mins by gamma counting; assay type: ADME, organism-based; conditions: in vivo
[6] = test system: Stomach; experiment: Biodistribution in ddY mouse stomach at 10 uCi/100 uL, iv after 2 mins by gamma counting; assay type: ADME, organism-based; conditions: in vivo
[7] = test system: Intestine; experiment: Biodistribution in ddY mouse intestine at 10 uCi/100 uL, iv after 2 mins by gamma counting; assay type: ADME, organism-based; conditions: in vivo
Procedure, shortened: (§1)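 Normal female ddY mice (5 weeks, about 20 g; n = 4 per group) received radiotracer iv. Organs were removed and weighed at 2–120 min and counted in a γ-counter. Percent dose per gram of wet tissue was calculated against diluted aliquots of the injected material and reported as mean ± SD.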

[8] = test system: Lung; experiment: Biodistribution in ddY mouse lung at 10 uCi/100 uL, iv after 2 mins by gamma counting; assay type: ADME, organism-based; conditions: in vivo
[9] = test system: Heart; experiment: Biodistribution in ddY mouse heart at 10 uCi/100 uL, iv after 2 mins by gamma counting; assay type: ADME, organism-based; conditions: in vivo; procedure, shortened: as §1
[10] = test system: Brain; experiment: Biodistribution in ddY mouse brain at 10 uCi/100 uL, iv after 15 mins by gamma counting; assay type: ADME, organism-based; conditions: in vivo, 0.25 h; procedure, shortened: as §1
[11] = test system: Blood; experiment: Biodistribution in ddY mouse blood at 10 uCi/100 uL, iv after 15 mins by gamma counting; assay type: ADME, organism-based; conditions: in vivo, 0.25 h; procedure, shortened: as §1
[12] = test system: Bone; experiment: Biodistribution in ddY mouse bone at 10 uCi/100 uL, iv after 15 mins by gamma counting; assay type: ADME, organism-based, Bone element; conditions: in vivo, 0.25 h; procedure, shortened: as §1
[13] = test system: Liver; experiment: Biodistribution in ddY mouse liver at 10 uCi/100 uL, iv after 15 mins by gamma counting; assay type: ADME, organism-based; conditions: in vivo, 0.25 h
[14] = test system: Kidney; experiment: Biodistribution in ddY mouse kidney at 10 uCi/100 uL, iv after 15 mins by gamma counting; assay type: ADME, organism-based; conditions: in vivo, 0.25 h
[15] = test system: Spleen; experiment: Biodistribution in ddY mouse spleen at 10 uCi/100 uL, iv after 15 mins by gamma counting; assay type: ADME, organism-based; conditions: in vivo, 0.25 h
[16] = test system: Stomach; experiment: Biodistribution in ddY mouse stomach at 10 uCi/100 uL, iv after 15 mins by gamma counting; assay type: ADME, organism-based; conditions: in vivo, 0.25 h
[17] = test system: Intestine; experiment: Biodistribution in ddY mouse intestine at 10 uCi/100 uL, iv after 15 mins by gamma counting; assay type: ADME, organism-based; conditions: in vivo, 0.25 h; procedure, shortened: as §1
[18] = test system: Lung; experiment: Biodistribution in ddY mouse lung at 10 uCi/100 uL, iv after 15 mins by gamma counting; assay type: ADME, organism-based; conditions: in vivo, 0.25 h
[19] = test system: Heart; experiment: Biodistribution in ddY mouse heart at 10 uCi/100 uL, iv after 15 mins by gamma counting; assay type: ADME, organism-based; conditions: in vivo, 0.25 h; procedure, shortened: as §1
[20] = test system: Brain; experiment: Biodistribution in ddY mouse brain at 10 uCi/100 uL, iv after 30 mins by gamma counting; assay type: ADME, organism-based; conditions: in vivo, 0.5 h; procedure, shortened: as §1
[21] = test system: Blood; experiment: Biodistribution in ddY mouse blood at 10 uCi/100 uL, iv after 30 mins by gamma counting; assay type: ADME, organism-based; conditions: in vivo, 0.5 h; procedure, shortened: as §1
[22] = test system: Bone; experiment: Biodistribution in ddY mouse bone at 10 uCi/100 uL, iv after 30 mins by gamma counting; assay type: ADME, organism-based, Bone element; conditions: in vivo, 0.5 h; procedure, shortened: as §1
[23] = test system: Liver; experiment: Biodistribution in ddY mouse liver at 10 uCi/100 uL, iv after 30 mins by gamma counting; assay type: ADME, organism-based; conditions: in vivo, 0.5 h
[24] = test system: Kidney; experiment: Biodistribution in ddY mouse kidney at 10 uCi/100 uL, iv after 30 mins by gamma counting; assay type: ADME, organism-based; conditions: in vivo, 0.5 h
[25] = test system: Spleen; experiment: Biodistribution in ddY mouse spleen at 10 uCi/100 uL, iv after 30 mins by gamma counting; assay type: ADME, organism-based; conditions: in vivo, 0.5 h
[26] = test system: Stomach; experiment: Biodistribution in ddY mouse stomach at 10 uCi/100 uL, iv after 30 mins by gamma counting; assay type: ADME, organism-based; conditions: in vivo, 0.5 h
[27] = test system: Intestine; experiment: Biodistribution in ddY mouse intestine at 10 uCi/100 uL, iv after 30 mins by gamma counting; assay type: ADME, organism-based; conditions: in vivo, 0.5 h; procedure, shortened: as §1
[28] = test system: Lung; experiment: Biodistribution in ddY mouse lung at 10 uCi/100 uL, iv after 30 mins by gamma counting; assay type: ADME, organism-based; conditions: in vivo, 0.5 h
[29] = test system: Heart; experiment: Biodistribution in ddY mouse heart at 10 uCi/100 uL, iv after 30 mins by gamma counting; assay type: ADME, organism-based; conditions: in vivo, 0.5 h; procedure, shortened: as §1
[30] = test system: Brain; experiment: Biodistribution in ddY mouse brain at 10 uCi/100 uL, iv after 60 mins by gamma counting; assay type: ADME, organism-based; conditions: in vivo, 1 h; procedure, shortened: as §1
[31] = test system: Blood; experiment: Biodistribution in ddY mouse blood at 10 uCi/100 uL, iv after 60 mins by gamma counting; assay type: ADME, organism-based; conditions: in vivo, 1 h; procedure, shortened: as §1
[32] = test system: Bone; experiment: Biodistribution in ddY mouse bone at 10 uCi/100 uL, iv after 60 mins by gamma counting; assay type: ADME, organism-based, Bone element; conditions: in vivo, 1 h; procedure, shortened: as §1
[33] = test system: Liver; experiment: Biodistribution in ddY mouse liver at 10 uCi/100 uL, iv after 60 mins by gamma counting; assay type: ADME, organism-based; conditions: in vivo, 1 h
[34] = test system: Kidney; experiment: Biodistribution in ddY mouse kidney at 10 uCi/100 uL, iv after 60 mins by gamma counting; assay type: ADME, organism-based; conditions: in vivo, 1 h
[35] = test system: Spleen; experiment: Biodistribution in ddY mouse spleen at 10 uCi/100 uL, iv after 60 mins by gamma counting; assay type: ADME, organism-based; conditions: in vivo, 1 h
[36] = test system: Stomach; experiment: Biodistribution in ddY mouse stomach at 10 uCi/100 uL, iv after 60 mins by gamma counting; assay type: ADME, organism-based; conditions: in vivo, 1 h
[37] = test system: Intestine; experiment: Biodistribution in ddY mouse intestine at 10 uCi/100 uL, iv after 60 mins by gamma counting; assay type: ADME, organism-based; conditions: in vivo, 1 h; procedure, shortened: as §1
[38] = test system: Lung; experiment: Biodistribution in ddY mouse lung at 10 uCi/100 uL, iv after 60 mins by gamma counting; assay type: ADME, organism-based; conditions: in vivo, 1 h
[39] = test system: Heart; experiment: Biodistribution in ddY mouse heart at 10 uCi/100 uL, iv after 60 mins by gamma counting; assay type: ADME, organism-based; conditions: in vivo, 1 h; procedure, shortened: as §1
[40] = test system: Brain; experiment: Ratio of drug uptake in ddY mouse brain at 10 uCi/100 uL, iv after 2 mins to drug uptake in ddY mouse brain at 10 uCi/100 uL, iv after 60 mins; assay type: ADME, organism-based; conditions: in vivo
Procedure, shortened: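 Normal female ddY mice (5 weeks, about 20 g) received the radiotracer iv, with groups of 4 per time point. At 2 and 60 min, brain and other organs were excised and weighed and counted in a γ-counter. %ID/g wet tissue was taken against diluted injectate aliquots. The ratio is brain %ID/g at 2 min divided by brain %ID/g at 60 min.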

[41] = Partition coefficient, log D of the compound; assay type: physicochemical; conditions: octanol/water
Procedure, shortened: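 Radiotracer partitioned between n-octanol and PBS: vortexed 3 min at room temperature, centrifuged 5 min at 3000 rpm. Weighed samples of the octanol (100 μL) and buffer (500 μL) layers were counted. log D is the log of the ratio of counts per gram, octanol versus PBS.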

[42] = test system: Brain; experiment: Biodistribution in ddY mouse brain at 10 uCi/100 uL, iv after 2 mins by gamma counting; assay type: ADME, organism-based; conditions: in vivo; procedure, shortened: as §1
[43] = test system: Blood; experiment: Biodistribution in ddY mouse blood at 10 uCi/100 uL, iv after 2 mins by gamma counting; assay type: ADME, organism-based; conditions: in vivo; procedure, shortened: as §1
[44] = test system: Bone; experiment: Biodistribution in ddY mouse bone at 10 uCi/100 uL, iv after 2 mins by gamma counting; assay type: ADME, organism-based, Bone element; conditions: in vivo; procedure, shortened: as §1
[45] = test system: Liver; experiment: Biodistribution in ddY mouse liver at 10 uCi/100 uL, iv after 2 mins by gamma counting; assay type: ADME, organism-based; conditions: in vivo
[46] = test system: Kidney; experiment: Biodistribution in ddY mouse kidney at 10 uCi/100 uL, iv after 2 mins by gamma counting; assay type: ADME, organism-based; conditions: in vivo

Structure (SMILES): CNc1ccc(/C=C/C(=O)/C=C/c2ccc(OCCOCCOCCF)cc2)cc1
- Ki [1]: 8.6 nM
- Activity [2]: Active
- Activity [3]: Active
- Activity [4]: Active

Structure (SMILES): CN(C)c1ccc(/C=C/C(=O)/C=C/c2ccc(OCCOCCOCC[18F])cc2)cc1
- Drug uptake [5]: 4.26 % ID/g
- Drug uptake [6]: 6.28 % ID/organ
- Drug uptake [7]: 4.12 % ID/g
- Drug uptake [8]: 12.3 % ID/g
- Drug uptake [9]: 7.6 % ID/g
- Drug uptake [10]: 1.51 % ID/g
- Drug uptake [11]: 3.89 % ID/g
- Drug uptake [12]: 2.42 % ID/g
- Drug uptake [13]: 24.41 % ID/g
- Drug uptake [14]: 12.77 % ID/g
- Drug uptake [15]: 6.19 % ID/g
- Drug uptake [16]: 7.39 % ID/organ
- Drug uptake [17]: 10.53 % ID/g
- Drug uptake [18]: 6.34 % ID/g
- Drug uptake [19]: 3.33 % ID/g
- Drug uptake [20]: 1.04 % ID/g
- Drug uptake [21]: 2.46 % ID/g
- Drug uptake [22]: 2.08 % ID/g
- Drug uptake [23]: 14.07 % ID/g
- Drug uptake [24]: 7.13 % ID/g
- Drug uptake [25]: 4.46 % ID/g
- Drug uptake [26]: 6 % ID/organ
- Drug uptake [27]: 17.5 % ID/g
- Drug uptake [28]: 3.38 % ID/g
- Drug uptake [29]: 1.9 % ID/g
- Drug uptake [30]: 0.9 % ID/g
- Drug uptake [31]: 1.6 % ID/g
- Drug uptake [32]: 2.33 % ID/g
- Drug uptake [33]: 6.88 % ID/g
- Drug uptake [34]: 3.67 % ID/g
- Drug uptake [35]: 1.93 % ID/g
- Drug uptake [36]: 3.98 % ID/organ
- Drug uptake [37]: 21.57 % ID/g
- Drug uptake [38]: 1.86 % ID/g
- Drug uptake [39]: 1.47 % ID/g
- Ratio [40]: 4.59
- logD [41]: 2.97
- Drug uptake [42]: 4.13 % ID/g
- Drug uptake [43]: 5.38 % ID/g
- Drug uptake [44]: 2.88 % ID/g
- Drug uptake [45]: 22.32 % ID/g
- Drug uptake [46]: 12.95 % ID/g
